Reference: ChEMBL document CHEMBL3045292, “Synthesis and herbicidal activity of 2-(7-fluoro-3-oxo- 3,4-dihydro-2H-benzo[b][1,4]oxazin-6-yl)isoindoline-1,3-diones” (J Agric Food Chem, 2005)

Key:
[1] = Phytotoxicity against Oryza sativa (rice) assessed as growth inhibition at 30 g/ha post-emergence treatment measured after 15 days by crop-selectivity assay; assay type: organism-based; conditions: in vivo, read-out: GI
Triticum aestivum [2] = experiment: (§1) Phytotoxicity against Triticum aestivum (wheat) assessed as growth inhibition at 30 g/ha post-emergence treatment measured after 15 days by crop-selectivity assay; assay type: organism-based; conditions: in vivo, other, 360 h
[3] = Phytotoxicity against Glycine max (soybean) assessed as growth inhibition at 7.5 g/ha post-emergence treatment measured after 15 days by crop-selectivity assay; assay type: organism-based; conditions: in vivo, read-out: GI
Zea mays [4] = experiment: (§2) Phytotoxicity against Zea mays (maize) assessed as growth inhibition at 150 g/ha pre-emergence treatment measured after 15 days by crop-selectivity assay; assay type: organism-based; conditions: in vivo, other, 360 h
Procedure, shortened: (§3)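 Compounds were formulated as 100 g/L emulsifiable concentrates, with DMF as solvent and Tween-80 as emulsifier, then diluted in water to the required rate. They were sprayed on pot-grown plants in a greenhouse, in clay soil (pH 6.5, 1.6% organic matter, 37.3% clay, CEC 12.1 cmol/kg). Untreated and DMF-treated plants served as controls. Percent growth inhibition was scored visually 15 days after treatment.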

Zea mays [5] = experiment: (§4) Phytotoxicity against Zea mays (maize) assessed as growth inhibition at 75 g/ha pre-emergence treatment measured after 15 days by crop-selectivity assay; assay type: organism-based; conditions: in vivo, other, 360 h; procedure, shortened: as §3
[6] = Phytotoxicity against Triticum aestivum (wheat) assessed as growth inhibition at 75 g/ha pre-emergence treatment measured after 15 days by crop-selectivity assay; assay type: organism-based; conditions: in vivo, read-out: GI; procedure, shortened: as §3
[7] = Phytotoxicity against Oryza sativa (rice) assessed as growth inhibition at 75 g/ha pre-emergence treatment measured after 15 days by crop-selectivity assay; assay type: organism-based; conditions: in vivo, read-out: GI
Glycine max = experiment: (§5) Phytotoxicity against Glycine max (soybean) assessed as growth inhibition at 75 g/ha pre-emergence treatment measured after 15 days by crop-selectivity assay; assay type: organism-based; conditions: in vivo, other, 360 h
Gossypium [8] = experiment: Phytotoxicity against Gossypium (cotton) assessed as growth inhibition at 75 g/ha pre-emergence treatment measured after 15 days by crop-selectivity assay; assay type: organism-based; conditions: in vivo, other, 360 h
Triticum aestivum [9] = experiment: (§6) Phytotoxicity against Triticum aestivum (wheat) assessed as growth inhibition at 30 g/ha pre-emergence treatment measured after 15 days by crop-selectivity assay; assay type: organism-based; conditions: in vivo, other, 360 h; procedure, shortened: as §3
[10] = Phytotoxicity against Oryza sativa (rice) assessed as growth inhibition at 30 g/ha pre-emergence treatment measured after 15 days by crop-selectivity assay; assay type: organism-based; conditions: in vivo, read-out: GI
Triticum aestivum [11] = experiment: (§7) Phytotoxicity against Triticum aestivum (wheat) assessed as growth inhibition at 15 g/ha pre-emergence treatment measured after 15 days by crop-selectivity assay; assay type: organism-based; conditions: in vivo, other, 360 h
[12] = system: Brassica rapa subsp. oleifera; experiment: Phytotoxicity against Brassica rapa subsp. oleifera assessed as growth inhibition at 15 g/ha pre-emergence treatment measured after 15 days by crop-selectivity assay; assay type: organism-based; conditions: in vivo, other, 360 h
Triticum aestivum [13] = experiment: (§8) Phytotoxicity against Triticum aestivum (wheat) assessed as growth inhibition at 15 g/ha post-emergence treatment measured after 15 days by crop-selectivity assay; assay type: organism-based; conditions: in vivo, other, 360 h
Oryza sativa [14] = experiment: (§9) Phytotoxicity against Oryza sativa (rice) assessed as growth inhibition at 7.5 g/ha pre-emergence treatment measured after 15 days by crop-selectivity assay; assay type: organism-based; conditions: in vivo, other, 360 h
Gossypium [15] = experiment: Phytotoxicity against Gossypium (cotton) assessed as growth inhibition at 7.5 g/ha pre-emergence treatment measured after 15 days by crop-selectivity assay; assay type: organism-based; conditions: in vivo, other, 360 h
Setaria viridis = experiment: Herbicidal activity against Setaria viridis (green foxtail) assessed as weed growth inhibition at 75 g/ha post-emergence treatment […]; assay type: functional; conditions: read-out: GI
Procedure, shortened: (§10)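 Pot-grown plants in the greenhouse, in clay soil (pH 6.5, 1.6% organic matter, 37.3% clay, CEC 12.1 cmol/kg). Compound was made up as a 100 g/L emulsified concentrate (DMF, Tween-80), diluted in water and sprayed at 75 g ai/ha. Pre-emergence spraying was 24 h after sowing; post-emergence at two-leaf (dicots) or one-leaf (monocots) stage. Untreated and DMF controls. Percent growth inhibition scored visually 15 days post-treatment.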

Echinochloa crus-galli = experiment: Herbicidal activity against Echinochloa crus-galli (barnyard grass) (barnyard grass) assessed as weed growth inhibition at 75 g/ha post-emergence treatment […]; assay type: functional; conditions: read-out: GI; procedure, shortened: as §10
Abutilon theophrasti [16] = experiment: Herbicidal activity against Abutilon theophrasti (velvetleaf) assessed as weed growth inhibition at 75 g/ha post-emergence treatment […]; assay type: functional; conditions: read-out: GI; procedure, shortened: as §10
[17] = Phytotoxicity against Zea mays (maize) assessed as growth inhibition at 7.5 g/ha post-emergence treatment measured after 15 days by crop-selectivity assay; assay type: organism-based; conditions: in vivo, read-out: GI; procedure, shortened: as §3
Triticum aestivum [18] = experiment: (§11) Phytotoxicity against Triticum aestivum (wheat) assessed as growth inhibition at 7.5 g/ha post-emergence treatment measured after 15 days by crop-selectivity assay; assay type: organism-based; conditions: in vivo, other, 360 h; procedure, shortened: as §3
Oryza sativa [19] = experiment: (§12) Phytotoxicity against Oryza sativa (rice) assessed as growth inhibition at 7.5 g/ha post-emergence treatment measured after 15 days by crop-selectivity assay; assay type: organism-based; conditions: in vivo, other, 360 h
Abutilon theophrasti [20] = experiment: Herbicidal activity against Abutilon theophrasti (velvetleaf) assessed as weed growth inhibition at 75 g/ha pre-emergence treatment […]; assay type: functional; conditions: read-out: GI; procedure, shortened: as §10
[21] = as §1; assay type: organism-based; conditions: in vivo, 30 g/ha, read-out: GI
[22] = as §2; assay type: organism-based; conditions: in vivo, 150 g/ha, read-out: GI; procedure, shortened: as §3
[23] = as §4; assay type: organism-based; conditions: in vivo, 75 g/ha, read-out: GI; procedure, shortened: as §3
[24] = as §5; assay type: organism-based; conditions: in vivo, 75 g/ha, read-out: GI
[25] = as §6; assay type: organism-based; conditions: in vivo, 30 g/ha, read-out: GI; procedure, shortened: as §3
[26] = as §7; assay type: organism-based; conditions: in vivo, 15 g/ha, read-out: GI
[27] = as §8; assay type: organism-based; conditions: in vivo, 15 g/ha, read-out: GI
[28] = as §9; assay type: organism-based; conditions: in vivo, 7.5 g/ha, read-out: GI
[29] = as §11; assay type: organism-based; conditions: in vivo, 7.5 g/ha, read-out: GI; procedure, shortened: as §3
[30] = as §12; assay type: organism-based; conditions: in vivo, 7.5 g/ha, read-out: GI

Structure (SMILES) | inhibition at 360 h [1] | inhibition at 360 h [3] | inhibition at 360 h [6] | inhibition at 360 h [7] | growth inhibition (GI) (Gossypium [8]) | inhibition at 360 h [10] | growth inhibition (GI) [12] | growth inhibition (GI) (Gossypium [15]) | inhibition of growth at 75 g/ha (Setaria viridis) | inhibition of growth at 75 g/ha (Echinochloa crus-galli) | inhibition of growth at 75 g/ha (Abutilon theophrasti [16]) | inhibition at 360 h [17] | inhibition of growth at 75 g/ha (Abutilon theophrasti [20]) | also measured
C#CCN1C(=O)COc2cc(F)c(N3C(=O)c4ccc(F)cc4C3=O)cc21 | > 10% | > 10% | > 10% | > 10% | Non-toxic | > 10% | Non-toxic | Non-toxic | > 80% | > 80% | > 80% | 1% | > 80% | growth inhibition (GI) (Triticum aestivum [2]): Non-toxic; growth inhibition (GI) (Zea mays [4]): Non-toxic; growth inhibition (GI) (Zea mays [5]): Non-toxic; growth inhibition (GI) (Glycine max): Non-toxic; growth inhibition (GI) (Triticum aestivum [9]): Non-toxic; growth inhibition (GI) (Triticum aestivum [11]): Non-toxic; growth inhibition (GI) (Triticum aestivum [13]): Non-toxic; growth inhibition (GI) (Oryza sativa [14]): Non-toxic; growth inhibition (GI) (Triticum aestivum [18]): Non-toxic; growth inhibition (GI) (Oryza sativa [19]): Non-toxic
C#CCN1C(=O)COc2cc(F)c(N3C(=O)C4=C(CCCC4)C3=O)cc21 [FLUMIOXAZIN] | > 10% | > 10% | > 10% | > 10% | Non-toxic | > 10% | Non-toxic | Non-toxic | > 80% | > 80% | > 80% | > 10% | > 80% | inhibition at 360 h [21]: > 10%; inhibition at 360 h [22]: 1%; inhibition at 360 h [23]: 1%; inhibition at 360 h [24]: > 10%; inhibition at 360 h [25]: > 10%; inhibition at 360 h [26]: > 10%; inhibition at 360 h [27]: > 10%; inhibition at 360 h [28]: > 10%; inhibition at 360 h [29]: > 10%; inhibition at 360 h [30]: > 10%
